Results on four molecules are retold here after ChEMBL document CHEMBL1145345, “Galactosyl derivatives of L-arginine and D-arginine: synthesis, stability, cell permeation, and nitric oxide production in pituitary GH3 cells” (J Med Chem, 2006).

Assay type in all cases: functional, cell-based
The subject of assay [1] is GH3. The assay is described as follows: Area under DAF2 monitored nitrite production in GH3 cells-incubation period curve.
Assay [2] deals with AEC. Briefly: Increase in DAF2 monitored NO production in BAEC at 10 mM after 30 mins. To be noted: Bos taurus. Put shortly: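 Bovine aortic endothelial cells grown in DMEM/10% FBS, exposed to 10 mM compound in normal Krebs solution (pH 7.4) for 30 min at 37 °C. Then loaded with 10 µM DAF-2DA for 30 min, fixed with 4% paraformaldehyde for 5 min, and imaged by fluorescence microscopy (ex/em 495/515 nm). Output is % of Krebs-only control fluorescence.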

Assay [3] deals with GH3. The assay is described as follows: Increase in DAF2 monitored nitrite production in GH3 cells at 30 mins.
For assay [4], the system named is GH3. Briefly: Increase in DAF2 monitored NO production in GH3 cells at 30 mins. Put shortly:
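GH3 cells in F10 with 10% FBS and 15% horse serum, treated 30 min at 37 °C with 3, 10 or 30 mM compound in normal Krebs (pH 7.4). Loaded with 10 µM DAF-2DA for 30 min, fixed in 4% paraformaldehyde, and fluorescence read by densitometry at 495/515 nm. Reported as % of Krebs-only control; mean ± S.E. of three values from three sessions.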

Activity calls are given as the source filed them. The calls are words filed in the database; no cut-off is given here.

On to `N=C(N)NCCC[C@H](N)C(=O)O`, for which the AUC in assay [1] was found to be 1390 ng·h/mL. The result in assay [2] was Active.

Regarding `NC(N)=NCCC[C@@H](N)C(=O)OC[C@H]1O[C@H](O)[C@H](O)[C@@H](O)[C@H]1O`, in assay [1], the AUC is 7500 ng·h/mL. Moreover, the outcome in assay [2] was Active.

In the case of `N=C(N)NCCC[C@@H](N)C(=O)O`, in assay [1], the AUC worked out at 2470 ng·h/mL. In addition, the outcome in assay [2] was Active.

Turning to `NC(N)=NCCC[C@H](N)C(=O)OC[C@H]1O[C@H](O)[C@H](O)[C@@H](O)[C@H]1O`, the outcome in assay [3], in assay [4] and in assay [2] was Active.
